Drawing on ChEMBL document CHEMBL1777723, “Design, synthesis, and evaluation of bromo-retrochalcone derivatives as protein tyrosine phosphatase 1B inhibitors” (Bioorg Med Chem Lett, 2011), this text covers IC50 and inhibition for 42 compounds.

Experiment [1] concerns the target T1, Tyrosine-protein phosphatase non-receptor type 1 (Homo sapiens, UniProt P18031).
T1 sequence (P18031 whole entry): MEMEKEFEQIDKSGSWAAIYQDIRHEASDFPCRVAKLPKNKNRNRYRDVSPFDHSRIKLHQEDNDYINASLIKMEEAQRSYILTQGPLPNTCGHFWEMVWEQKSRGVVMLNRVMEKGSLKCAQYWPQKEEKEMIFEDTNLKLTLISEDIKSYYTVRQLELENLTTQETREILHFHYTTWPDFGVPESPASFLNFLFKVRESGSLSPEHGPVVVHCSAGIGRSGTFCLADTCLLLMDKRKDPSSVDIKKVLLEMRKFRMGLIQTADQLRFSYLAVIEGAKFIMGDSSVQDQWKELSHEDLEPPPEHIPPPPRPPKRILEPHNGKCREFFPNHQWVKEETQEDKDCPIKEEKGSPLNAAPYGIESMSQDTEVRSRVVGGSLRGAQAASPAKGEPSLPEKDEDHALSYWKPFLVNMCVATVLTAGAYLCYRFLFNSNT
Description: (§1) Inhibition of recombinant human PTP1B using p-nitrophenyl phosphate as substrate after 30 mins. The gist of the method: (§2)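 Reaction buffer: 10 citrate pH […], 0.1 M NaCl, 1 mM EDTA, 1 mM dithiothreitol. Enzyme and sample were added with 50 of 4 mM pNPP substrate stock, incubated 30 min at 37 °C, then quenched with 10 N NaOH.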

Experiment [2] concerns the target T2, Tyrosine-protein phosphatase non-receptor type 1 (Homo sapiens) (UniProt P18031).
T2 sequence (whole entry): T1 sequence (P18031 whole entry)
The experiment is described as §1. The gist of the method: as §2

Molecules are shown by their SMILES.

For the compound `COc1cc(O)c(Br)cc1/C=C/C(=O)c1ccc(OC(=O)c2ccc(Br)cc2)cc1`, the half-maximal inhibitory concentration (IC50) (as a rule, the concentration that inhibits the measured activity by half) in experiment [1] was 2.3 µM. For the same compound, in experiment [2], the inhibition entry was “Dose-dependent effect”.
As for `C=C(C)C(C)c1cc(C(=O)/C=C/c2cc(Br)c(O)cc2OC)ccc1OCC=C(C)C` (stereo unspecified), the half-inhibitory concentration (IC50) in experiment [1] was determined as 7 µM. In experiment [2], the inhibition result was “Dose-dependent effect”.
For `COc1ccc(C(=O)/C=C/c2cc(Br)c(O)cc2OC)cc1` the same measures were 9.9 µM and “Dose-dependent effect”.
Consider `C=C(C)C(C)c1cc(C(=O)/C=C/c2cc(Br)c(O)cc2OC)ccc1O` (stereo unspecified), for which the IC50 in experiment [1] amounted to 6.9 µM. In addition, the inhibition result in experiment [2] is “Dose-dependent effect”.
Regarding `C=CCN(CC=C)c1cccc(C(=O)/C=C/c2cc(Br)c(O)cc2OC)c1`, in experiment [1], the 50% inhibitory concentration (IC50) is 4.5 µM. Besides, the inhibition entry in experiment [2] is “Dose-dependent effect”.
For `COc1cc(O)c(Br)cc1/C=C/C(=O)c1ccccc1N(C)C` the same measures were 13.9 µM and “Dose-dependent effect”.
`C=C(C)C(C)c1cc(C(=O)/C=C/c2cc(Br)c(O)cc2O)ccc1OC` (stereo unspecified): in experiment [1], the half-maximal inhibitory concentration (IC50) was found to be 2.6 µM. Also, the inhibition entry in experiment [2] was “Dose-dependent effect”.
For `COc1cc(O)c(Br)cc1/C=C/C(=O)c1ccc(O)cc1` the same measures were 13.7 µM and “Dose-dependent effect”.
As to `COc1cc(O)c(Br)cc1/C=C/C(=O)c1ccc(OC(=O)c2ccc(C(C)(C)C)cc2)cc1`, in experiment [1], the half-maximal inhibitory concentration (IC50) worked out at 2.4 µM. Also, the inhibition result in experiment [2] was “Dose-dependent effect”.
For `COc1cc(O)c(Br)cc1/C=C/C(=O)c1ccc(OS(C)(=O)=O)cc1` the same measures were 18.4 µM and “Dose-dependent effect”.
In the same order, the values of `COc1cc(O)c(Br)cc1/C=C/C(=O)c1ccc(OCc2ccccc2)cc1` are 2.9 µM and “Dose-dependent effect”.
Regarding `COc1cc(O)c(Br)cc1/C=C/C(=O)c1ccc(NC(=O)c2ccc(C(C)(C)C)cc2)cc1`, the IC50 in experiment [1] was 3.4 µM. In experiment [2], the inhibition entry is “Dose-dependent effect”.
In the same order, the values of `COc1cc(O)c(Br)cc1/C=C/C(=O)c1cccc(N2CCCCC2)c1` are 4.9 µM and “Dose-dependent effect”.
In the same order, the values of `COc1cc(O)c(Br)cc1/C=C/C(=O)c1ccc(OCC=C(C)C)cc1` are 3.5 µM and “Dose-dependent effect”.
For `COc1cc(O)c(Br)cc1/C=C/C(=O)c1ccc(OCCCC(=O)O)cc1` the same measures were 30 µM and “Dose-dependent effect”.
In the case of `COc1cc(O)c(Br)cc1/C=C/C(=O)c1ccc(N2CCCCC2)cc1`, the IC50 in experiment [1] was 2.6 µM. Besides, in experiment [2], the inhibition result is “Dose-dependent effect”.
Turning to `COc1cc(O)c(Br)cc1/C=C/C(=O)c1cc2c(cc1N(C)C)OCO2`, the half-maximal inhibitory concentration (IC50) in experiment [1] is 6.3 µM. Further, the inhibition entry in experiment [2] is “Dose-dependent effect”.
For `COc1cc(O)c(Br)cc1/C=C/C(=O)c1ccc(-n2cccn2)cc1` the same measures were 6 µM and “Dose-dependent effect”.
As for `C=CCN(CC=C)c1ccccc1C(=O)/C=C/c1cc(Br)c(O)cc1OC`, the half-maximal inhibitory concentration (IC50) in experiment [1] is 3.5 µM. Also, in experiment [2], the inhibition result is “Dose-dependent effect”.
As to `CCOC(=O)CCCOc1ccc(C(=O)/C=C/c2cc(Br)c(O)cc2OC)cc1`, in experiment [1], the 50% inhibitory concentration (IC50) stood at 10.8 µM. Also, in experiment [2], the inhibition entry is “Dose-dependent effect”.
Turning to `COc1cc(O)c(Br)cc1/C=C/C(=O)c1ccc(N)cc1`, the concentration for half-maximal inhibition (IC50) in experiment [1] worked out at 6.2 µM. Moreover, the inhibition result in experiment [2] is “Dose-dependent effect”.
As for `C=CCc1cc(C(=O)/C=C/c2cc(Br)c(O)cc2OC)ccc1OC`, in experiment [1], the half-maximal inhibitory concentration (IC50) amounted to 5.3 µM. Besides, the inhibition entry in experiment [2] is “Dose-dependent effect”.
For `COc1cc(O)c(Br)cc1/C=C/C(=O)c1ccc(N2CCOCC2)cc1` the same measures were 8 µM and “Dose-dependent effect”.
Turning to `C=C(C)[C@H](C)c1cc(/C=C/C(=O)c2ccc(O)cc2)c(OC)cc1O` [LICOCHALCONE E], the IC50 in experiment [1] is 20.7 µM.
For the compound `COc1cc(O)c(Br)cc1/C=C/C(=O)c1ccc(OC)c(CC=C(C)C)c1`, the 50% inhibitory concentration (IC50) in experiment [1] came out at 2.9 µM. The inhibition entry in experiment [2] was “Dose-dependent effect”.
On to `COc1cccc(C(=O)/C=C/c2cc(Br)c(O)cc2OC)c1`, for which the 50% inhibitory concentration (IC50) in experiment [1] stood at 11.1 µM. Besides, in experiment [2], the inhibition result is “Dose-dependent effect”.
In the same order, the values of `COc1cc(O)c(Br)cc1/C=C/C(=O)c1ccc(O)c(CC=C(C)C)c1` are 4.4 µM and “Dose-dependent effect”.
As to `COc1cc(O)c(Br)cc1/C=C/C(=O)c1ccc(OS(=O)(=O)c2ccc(C)cc2)cc1`, the IC50 in experiment [1] is 2.7 µM. Besides, the inhibition result in experiment [2] was “Dose-dependent effect”.
For the compound `C=C(C)C(C)c1cc(C(=O)/C=C/c2cc(Br)c(OC3CCCCO3)cc2OC)ccc1O` (stereo unspecified), the IC50 in experiment [1] worked out at 10.3 µM. In experiment [2], the inhibition entry is “Dose-dependent effect”.
For `C=C(C)C(C)c1cc(C(=O)/C=C/c2cc(Br)c(OC3CCCCO3)cc2O)ccc1OC` (stereo unspecified) the same measures were 2.9 µM and “Dose-dependent effect”.
On to `C=CCN(CC=C)c1ccc(C(=O)/C=C/c2cc(Br)c(O)cc2OC)cc1`, for which, in experiment [1], the IC50 came out at 3.4 µM. For the same compound, the inhibition result in experiment [2] was “Dose-dependent effect”.
For `COc1cc(O)c(Br)cc1/C=C/C(=O)c1ccc(OC(=O)c2ccccc2)cc1` the same measures were 4.9 µM and “Dose-dependent effect”.
For `C=C(C)C(C)c1cc(C(=O)/C=C/c2cc(Br)c(O)cc2OC)ccc1OC` (stereo unspecified) the same measures were 1.9 µM and “Dose-dependent effect”.
In the same order, the values of `CCOC(=O)COc1ccc(C(=O)/C=C/c2cc(Br)c(O)cc2OC)cc1` are 15.2 µM and “Dose-dependent effect”.
Consider `COc1cc(O)c(Br)cc1/C=C/C(=O)c1ccc(OCC(=O)O)cc1`, for which, in experiment [1], the half-inhibitory concentration (IC50) was greater than 30 µM.
Consider `COc1cc(O)c(Br)cc1/C=C/C(=O)c1ccc(N(C)C)cc1`, for which the IC50 in experiment [1] was greater than 30 µM.
For `CCCCOc1ccc(C(=O)/C=C/c2cc(Br)c(O)cc2OC)cc1`, the half-maximal inhibitory concentration (IC50) in experiment [1] was 4.2 µM. In addition, the inhibition entry in experiment [2] was “Dose-dependent effect”.
Regarding `C=CCc1cc(C(=O)/C=C/c2cc(Br)c(O)cc2OC)ccc1O`, the half-inhibitory concentration (IC50) in experiment [1] is 7.1 µM. The inhibition result in experiment [2] is “Dose-dependent effect”.
For `COc1cc(O)c(Br)cc1/C=C/C(=O)c1cccc(N(C)C)c1` the same measures were 26.4 µM and “Dose-dependent effect”.
In the same order, the values of `COc1cc(O)c(Br)cc1/C=C/C(=O)c1cccc(NS(C)(=O)=O)c1` are 11.3 µM and “Dose-dependent effect”.
In the same order, the values of `COc1cc(O)c(Br)cc1/C=C/C(=O)c1cccc(N)c1` are 6.8 µM and “Dose-dependent effect”.
As for `COc1cc(O)c(Br)cc1/C=C/C(=O)c1ccccc1N1CCCCC1`, the IC50 in experiment [1] is 6.8 µM. In experiment [2], the inhibition result was “Dose-dependent effect”.
